{"source": "paper PMC6082709", "about": "(Nature medicine, 2018)", "key": {"[1]": {"system": "caspase-1 knockout OCI-AML2, MV4;11 and THP-1 cells", "test": "Cell viability of caspase-1 knockout cells", "assay_type": "cell-based, human"}, "AML cell lines [2]": {"system": "AML cell lines", "test": "CellTiter-Glo cell viability across the cell line panel", "assay_type": "cell-based, human", "conditions": "for sensitivity of the Val-boroPro-sensitive AML cell lines to the compound: cell viability relative to DMSO; for sensitivity of the Val-boroPro-sensitive AML cell lines to the compound / reduction in cell viability: 48 h"}, "primary T-ALL samples": {"system": "primary T-ALL samples", "test": "Primary cancer cell assay", "assay_type": "cell-based, human", "conditions": "20 µM, FACS", "how_it_was_run": "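Bone marrow aspirates were strained, Ficoll-separated and ACK-lysed, then frozen; AML samples 1–4 were first passaged in NSG mice. Cells were thawed in IMDM/15% FBS with DNase1 and cultured with 2-mercaptoethanol, G-CSF, SCF, IL-3 and FLT3-ligand. One day later, 100,000 cells/well were treated in triplicate with 20 μM or DMSO for 40 h at 37 °C. Death was scored by flow cytometry (anti-human/anti-mouse CD45, PI or DAPI).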"}, "K562 cells": {"system": "K562 cells", "test": "CellTiter-Glo cell viability assay", "assay_type": "cell-based, human"}, "primary AML cells": {"system": "primary AML cells", "test": "Primary cancer cell assay", "assay_type": "cell-based, human", "conditions": "20 µM, 48 h, FACS"}, "primary B-ALL": {"system": "primary B-ALL", "test": "Primary cancer cell assay", "assay_type": "cell-based, human", "conditions": "20 µM, 48 h, FACS"}, "G-CSF and Cxcl1": {"system": "G-CSF and Cxcl1", "conditions": "mice; cited from earlier work"}, "[3]": {"system": "CARD8−/− THP-1, MV4;11 and OCI-AML2 cells", "test": "LDH release / GSDMD cleavage in CARD8 knockout cells", "assay_type": "cell-based, human", "conditions": "2 μM; 24 h OCI-AML2 and MV4;11, 48 h THP-1"}, "non-AML cell lines": {"system": "non-AML cell lines", "test": "CellTiter-Glo cell viability across the cell line panel", "assay_type": "cell-based, human", "how_it_was_run": "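Cells were dispensed at 2000 cells/well in 25 μL of medium, and compound was added by pintool. MV4;11 and RS4;11 were incubated 22 h and all other lines 46 h, at 37 °C. Plates were equilibrated to room temperature, then CellTiter-Glo was added, with 2 min orbital shaking and 10 min at room temperature. Luminescence is expressed relative to DMSO as mean ± SEM of three biological replicates.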"}, "[4]": {"system": "primary human cancer AML-10", "test": "AML-10 patient-derived xenograft", "assay_type": "in vivo, mouse", "conditions": "2 mg/kg, PDX model"}, "[5]": {"system": "HEK 293T cells stably expressing hCASP1 and hGSDMD transfected with CARD8", "test": "LDH release from transfected HEK 293T cells", "assay_type": "cell-based, human", "conditions": "2 μM, 24 h; CARD8 but not NLRP1 or S297A CARD8", "how_it_was_run": "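HEK 293T cells stably expressed human caspase-1 (hygromycin-selected) and gasdermin D (puromycin-selected) after lentiviral transduction. They were seeded at 0.5 × 10^6/well in DMEM/10% FBS one day before Fugene HD transfection, with total DNA brought to 2 μg with RFP vector; RFP vector alone served as mock. After 24 h, cells got DMSO or 2 μM for a further 24 h. Supernatant LDH was measured (mean ± SEM, three experiments).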"}, "[6]": {"test": "Evaluation in wild-type C57BL/6J mice", "assay_type": "in vivo, mouse", "conditions": "20 μg i.p.", "how_it_was_run": "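Female C57BL/6J mice (7 weeks) received vehicle (1 mM HCl/PBS) or 20 μg either once (n=5/group, harvested at 6 h or 24 h) or once daily, 5 days/week for two weeks (10 doses, n=4, harvested 24 h after the last dose). Blood was analysed for complete blood count and blood chemistry.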"}, "[7]": {"conditions": "cited from earlier work"}, "sensitive AML cell lines": {"system": "sensitive AML cell lines", "test": "Immunoblotting of GSDMD and PARP cleavage", "assay_type": "cell-based, human", "conditions": "24 h"}, "[8]": {"system": "NLRP1−/− THP-1 and MV4;11 cells", "test": "LDH release / GSDMD cleavage in NLRP1 knockout cells", "assay_type": "cell-based, human"}, "HEK 293T cells": {"system": "HEK 293T cells", "test": "CellTiter-Glo cell viability assay", "assay_type": "cell-based, human", "conditions": "HEK293T"}, "MV4;11 leukemia cells": {"system": "MV4;11 leukemia cells", "test": "Disseminated MV4", "assay_type": "in vivo, mouse", "conditions": "20 μg i.p. once daily, 5 days a week for 4 weeks; log-rank test", "how_it_was_run": "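Luciferase-expressing MV4;11 cells (1 million, neomycin-selected) were injected into the tail vein of 200 cGy-irradiated 7-week female NSG mice. From day 5, randomized mice (n=9/group) got 100 μL i.p. vehicle (1 mM HCl in PBS, pH 7.4) or 20 μg/100 μL once daily, 5 days/week for 4 weeks. BLI tracked burden. Survival ran from inoculation to moribund state (6/group), analysed by log-rank test.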"}, "[9]": {"system": "primary human cord blood CD34+ cells", "test": "CellTiter-Glo cell viability assay", "assay_type": "cell-based", "conditions": "6 μM, 24 h, Cell Titer Glo", "how_it_was_run": "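Human cord blood cells were thawed in IMDM/15% FBS with DNase1 (1 mg/mL). Culture medium was IMDM/10% FBS with TPO, SCF and G-CSF (each 100 ng/mL). Cells were assayed immediately after thawing at 2000 cells/well with pintool compound addition, incubated 22 h at 37 °C, and read by CellTiter-Glo luminescence after 2 min shaking and 10 min at room temperature.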"}, "Tolerability in MV4": {"test": "Tolerability in MV4", "assay_type": "in vivo, mouse", "conditions": "NSG mice, 20 μg i.p., treatment day 23", "how_it_was_run": "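Disseminated MV4;11-Luc NSG model: mice were dosed i.p. with 100 μL vehicle (1 mM HCl/PBS) or 20 μg/100 μL daily, 5 days/week, and weighed daily. After 23 days of dosing, peripheral blood was taken from 3 mice per group, chosen by high, median and low BLI flux. It was analysed for complete blood counts and blood chemistry. Femur, spleen, lung and liver sections were H&E-stained.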"}, "G-CSF": {"system": "G-CSF", "conditions": "healthy volunteers and cancer patients; cited from earlier work"}, "[10]": {"system": "CASP1−/− MV4;11 leukemia cells", "test": "Disseminated CASP1−/− MV4", "assay_type": "in vivo, mouse", "conditions": "20 μg i.p. once daily, 5 days a week, 3 weeks", "how_it_was_run": "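NSG mice (female, 7 weeks, 200 cGy irradiated) received 1 million luciferase-expressing CASP1−/− MV4;11 cells by tail vein. On day 5 they were randomized (n=9/group) and dosed i.p. with 100 μL vehicle (1 mM HCl in PBS, pH 7.4) or 20 μg/100 μL once daily, 5 days/week. Dosing stopped after 3 weeks. Burden was tracked by bioluminescence; survival to moribund state used all 9 animals.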"}, "THP-1 or MV4;11 cells": {"system": "THP-1 or MV4;11 cells", "test": "LDH release with Val-boroPro plus bortezomib", "assay_type": "cell-based, human", "conditions": "bortezomib 100 nM with Val-boroPro 2 μM, 6 h"}, "AML cell lines [11]": {"system": "AML cell lines", "conditions": "cited from earlier work"}}, "note": "Entries after “also recorded” stand apart in the source; their conditions may differ."}
{"smiles": "CC[C@@H](C)[C@H](N)C(=O)N1Cc2ccccc2C1", "note": "[L-allo-Ile-isoindoline]", "values": [{"measurement": "sensitivity of caspase-1 knockout cells", "setting": "[1]", "result": "resistant"}, {"measurement": "sensitivity of the Val-boroPro-sensitive AML cell lines to the compound", "setting": "AML cell lines [2]", "result": "sensitive"}]}
{"smiles": "CC(C)[C@H](N)C(=O)N1CCC[C@H]1B(O)O", "note": "[Val-boroPro]", "values": [{"measurement": "sensitivity of caspase-1 knockout cells", "setting": "[1]", "result": "resistant"}, {"measurement": "cell death in primary T-ALL samples", "setting": "primary T-ALL samples", "result": "completely resistant"}, {"measurement": "cell death after 5 days of treatment", "setting": "K562 cells", "result": "no cell death"}, {"measurement": "cell death in primary AML samples", "setting": "primary AML cells", "result": "sensitive"}, {"measurement": "cell death in primary B-ALL", "setting": "primary B-ALL", "result": "sensitive"}, {"measurement": "serum protein levels of several cytokines, including G-CSF and Cxcl1", "setting": "G-CSF and Cxcl1", "result": "increases"}, {"measurement": "sensitivity of CARD8−/− cells (GSDMD cleavage, cell death)", "setting": "[3]", "result": "completely resistant"}, {"measurement": "activity against non-AML cell lines tested", "setting": "non-AML cell lines", "result": "no activity"}, {"measurement": "weight loss associated with leukemia progression", "setting": "[4]", "result": "slowed weight loss"}, {"measurement": "cytotoxicity in CARD8-expressing HEK 293T cells", "setting": "[5]", "result": "sensitive"}, {"measurement": "effects on peripheral blood counts or body weight", "setting": "[6]", "result": "no significant effects"}, {"measurement": "maximum tolerated dose in humans", "setting": "[7]", "result": "without reaching a maximum tolerated dose"}, {"measurement": "serum concentrations reached in humans", "setting": "[7]", "result": "> 0.1", "unit": "µM"}, {"measurement": "cleavage of gasdermin D (GSDMD), not PARP", "setting": "sensitive AML cell lines", "result": "induced cleavage"}, {"measurement": "pyroptosis in NLRP1−/− cells", "setting": "[8]", "result": "induced pyroptosis"}, {"measurement": "reduction in cell viability", "setting": "AML cell lines [2]; KG1, THP-1 and NOMO-1", "result": "40–65%"}, {"measurement": "reduction in cell viability", "setting": "AML cell lines [2]; MV4;11, OCI-AML2, SET-2, RS4;11 and MOLM-13", "result": "> 80", "unit": "%"}, {"measurement": "IC50", "setting": "AML cell lines [2]; Homo sapiens, read-out: IC50 values in sensitive AML cell lines", "result": "0.006 to 0.206", "unit": "µM"}, {"measurement": "time in which cells died", "setting": "AML cell lines [2]; MV4;11 and OCI-AML2 cells", "result": "1 to 2", "unit": "days"}, {"measurement": "compound treatment required to achieve maximal cell killing", "setting": "AML cell lines [2]; THP-1 and NOMO-1 cells", "result": 5, "unit": "days"}, {"measurement": "cell death after 5 days of treatment", "setting": "HEK 293T cells", "result": "no cell death"}, {"measurement": "median extension in survival", "setting": "MV4;11 leukemia cells", "result": 24.5, "unit": "days"}, {"measurement": "cell death in primary CD34+ human cord blood cells", "setting": "[9]", "result": "sensitive"}, {"measurement": "effects on peripheral blood cell counts, serum chemistry, body weight", "setting": "Tolerability in MV4", "result": "no significant effects"}, {"measurement": "levels of a number of cytokines, including G-CSF", "setting": "G-CSF", "result": "elevated"}, {"measurement": "efficacy against CASP1−/− MV4;11 cells in vivo (bioluminescence, survival)", "setting": "[10]", "result": "absolutely no efficacy; also recorded: not statistically different"}]}
{"smiles": "CC(C)C[C@H](NC(=O)[C@H](Cc1ccccc1)NC(=O)c1cnccn1)B(O)O", "note": "[bortezomib]", "values": [{"measurement": "effect on activation of CARD8 by Val-boroPro (LDH release)", "setting": "THP-1 or MV4;11 cells", "result": "blocks"}]}
{"smiles": "N[C@@H](CC(=O)N1CCn2c(nnc2C(F)(F)F)C1)Cc1cc(F)c(F)cc1F", "note": "[sitagliptin]", "values": [{"measurement": "sensitivity of the Val-boroPro-sensitive AML cell lines to the compound", "setting": "AML cell lines [2]", "result": "not sensitive"}]}
{"smiles": "N#C[C@@H]1CCCN1C(=O)CNC12CC3CC(CC(O)(C3)C1)C2", "note": "[vildagliptin]", "values": [{"measurement": "anti-AML cytotoxicity on its own", "setting": "AML cell lines [11]", "result": "did not exhibit any anti-AML cytotoxicity"}]}
